Data as given in article PMC10023024 (Clinical Pharmacokinetics, 2023).

Type: in vivo, human
In short: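 Tablets co-formulated with SNAC, 3 mg on Days 1–5 then 7 mg on Days 6–10. Reference arm: ≥6 h overnight fast, 8 am dose, 30-min post-dose fast. Other arms: ~760 kcal meal, then 2/4/6 h fast, 8 pm dose, 30-min or overnight post-dose fast. Plasma sampled 10 min–24 h after 10th dose and measured by validated LC-MS/MS. AUC0–24h by linear trapezoidal method; log values back-transformed to geometric-mean ratios with 95% CI.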

[1] = 2 h–30 min, 4 h–30 min and 6 h–30 min arms vs night–30 min, p < 0.0001

For CC[C@H](C)[C@H](NC(=O)[C@H](Cc1ccccc1)NC(=O)[C@H](CCC(=O)O)NC(=O)[C@H](CCCCNC(=O)COCCOCCNC(=O)COCCOCCNC(=O)CC[C@H](NC(=O)CCCCCCCCCCCCCCCCC(=O)O)C(=O)O)NC(=O)[C@H](C)NC(=O)[C@H](C)NC(=O)[C@H](CCC(N)=O)NC(=O)CNC(=O)[C@H](CCC(=O)O)NC(=O)[C@H](CC(C)C)NC(=O)[C@H](Cc1ccc(O)cc1)NC(=O)[C@H](CO)NC(=O)[C@H](CO)NC(=O)[C@@H](NC(=O)[C@H](CC(=O)O)NC(=O)[C@H](CO)NC(=O)[C@@H](NC(=O)[C@H](Cc1ccccc1)NC(=O)[C@@H](NC(=O)CNC(=O)[C@H](CCC(=O)O)NC(=O)C(C)(C)NC(=O)[C@@H](N)Cc1cnc[nH]1)[C@@H](C)O)[C@@H](C)O)C(C)C)C(=O)N[C@@H](C)C(=O)N[C@@H](Cc1c[nH]c2ccccc12)C(=O)N[C@@H](CC(C)C)C(=O)N[C@H](C(=O)N[C@@H](CCCNC(=N)N)C(=O)NCC(=O)N[C@@H](CCCNC(=N)N)C(=O)NCC(=O)O)C(C)C [oral semaglutide, semaglutide], the “AUC0–24h Day 10 estimated treatment ratio range” value [1] was 0.12–0.43, the “Cmax Day 10 estimated treatment ratio range” value [1] was 0.12–0.44 and the “reduction of exposure to semaglutide compared with reference arm (night–30 min)” value (all alternative treatment arms, even 6 h–30 min) was “more than 50%”. The “median Tmax on Day 10, range across treatment arms” value (all five treatment arms) was 48 to 60 min.
